Activity calls are given as the source filed them.

Results on two compounds are retold here after ChEMBL document CHEMBL3244273, “Analgesic activity of novel spiro heterocycles. 2-Amino-7-oxa-3-thia-1-azaspiro[5,5]undec-1-enes and related compounds” (J Med Chem, 1978).

Data set [1] in a line: Acute toxicity in po dosed CF-1S mouse assessed as mortality measured for 5 days. Format: organism-based. Conditions: in vivo. In outline:
(§1)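 Male and female CF-1S mice (17-25 g) received the compound suspended in gum acacia solution, orally or intraperitoneally, in groups of six to ten per dose level. Mortality was followed for 24 h after ip dosing and for 5 days after oral dosing. LD50 was calculated by the Miller-Tainter method.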

The test system of data set [2] is Mus musculus. Kind of data set: Analgesic activity in po dosed CF-1 mouse assessed as reduction in phenylquinone-induced writhing responses administered 15 mins prior to phenylquinone challenge. Conditions: Mus musculus, CF-1, po; read-out: ED50. Format: functional.
Data set [3] is described as follows: Acute toxicity in ip dosed CF-1S mouse assessed as mortality measured for 24 hrs. Conditions: in vivo. Format: organism-based. An outline of the steps:
as §1

The subject of data set [4] is Rattus norvegicus. The experiment in a line: Analgesic activity against po dosed yeast-induced inflamed foot Sprague-Dawley rat model assessed as increase in pain threshold in inflamed paw measured after 2 hrs. Format: functional. Conditions: Rattus norvegicus, Sprague-Dawley, po, 2 h; read-out: ED50.
Data set [5] is filed under the species Rattus norvegicus. Kind of data set: Antiinflammatory activity against mycobacterial adjuvant-induced arthritis in rat. It counts as functional, organism-based.
The subject of data set [6] is Rattus norvegicus. The experiment in a line: Analgesic activity in po dosed Sprague-Dawley rat by tail flick assay. It counts as functional.
Data set [7] is described as follows: Retardation factor of the compound using benzene-triethylamine at ratio of 9:1 as solvent system by thin layer chromatography. It counts as physicochemical.
A short description of data set [8]: Retardation factor of the compound using benzene-ethyl acetate at ratio of 1:1 as solvent system by thin layer chromatography. Format: physicochemical.

As to `Cc1ccc(C(=O)/N=C2\NC3(CCCCO3)CCS2)cc1` (stereo unspecified), the LD50 at 120 h in data set [1] worked out at 1120 mg/kg. Besides, the ED50 was 60 mg/kg in data set [2], 0.9 mg/kg in data set [4] and over 25 mg/kg in data set [6]. Besides, the LD50 at 24 h in data set [3] was over 400 mg/kg. Besides, the outcome in data set [5] was inactive.
Turning to `c1ccc(CNC2=NC3(CCCCO3)CCS2)cc1` (racemic), the ED50 in data set [2] was over 200 mg/kg; in data set [4] it was over 100 mg/kg. Besides, the Rf in data set [7] is on record as 0.5; in data set [8] it was 0.15. Moreover, the result in data set [5] was inactive.
